# Columns and labels:
# CCRF-CEM [1] = assay: Cytotoxic concentration against CEM cells (in vitro); type: functional; settings: Homo sapiens
# Outline: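 Mock-infected CEM cultures exposed to compound dilutions alongside the antiviral assay and scored at day 4. CC₅₀ is the concentration reducing cell number by 50%.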
# CEM-TK(-) (Homo sapiens) = assay: Activity against HIV-1 in CEM/TK cells (in vitro)
# MT4 [2] = assay: Activity against HIV-1 in MT-4 cells (in vitro); type: functional, cell-based; settings: Homo sapiens
# Outline: (§1)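 MT-4 cells at 5 × 10⁵/mL infected with HIV-1 (IIIB) or HIV-2 (ROD) at about 100 CCID50/mL and exposed to compound dilutions. After 5 days, viable cells counted by trypan blue staining. EC₅₀ is the concentration protecting cells against viral cytopathogenicity by 50%. Mean of two to four independent experiments.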
# CCRF-CEM [3] = assay: Activity against HIV-2 in CEM cells (in vitro); type: functional, cell-based; settings: Homo sapiens
# Outline: (§2)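 Cells at 5 × 10⁵/mL infected with HIV-1 (IIIB) or HIV-2 (ROD) at about 100 CCID50/mL, then mixed with dilutions of test compound. After 4 days, giant cell formation scored microscopically. EC₅₀ is the concentration cutting giant cells by 50%. Mean of two to four independent experiments.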
# CCRF-CEM [4] = assay: Activity against HIV-1 in CEM cells (in vitro); type: functional, cell-based; settings: Homo sapiens; outline: as §2
# MT4 [5] = assay: Activity against HIV-2 in MT-4 cells (in vitro); type: functional, cell-based; settings: Homo sapiens; outline: as §1
# MT4 [6] = assay: Cytotoxic concentration against MT-4 cells (in vitro); type: functional; settings: Homo sapiens
# Outline: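 Mock-infected MT-4 cultures (5 × 10⁵ cells/mL) exposed to compound dilutions for 5 days. Viable cells counted by trypan blue. CC₅₀ is the concentration reducing viable cell number by 50%.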
# CCRF-CEM [7] = assay: Compound was tested for activity against HIV-2 in CEM cells; type: functional, cell-based; settings: Homo sapiens; outline: as §2
Compound,CC50 (CCRF-CEM [1]) [µM],EC50 (CEM-TK(-) (Homo sapiens)) [µM],EC50 (MT4 [2]) [µM],EC50 (CCRF-CEM [3]) [µM],EC50 (CCRF-CEM [4]) [µM],EC50 (MT4 [5]) [µM],CC50 (MT4 [6]) [µM],EC50 (CCRF-CEM [7]) [µM]
COC(=O)C(C)NP(=O)(OC[C@@H]1C=C[C@H](n2cc(C)c(=O)[nH]c2=O)O1)Oc1ccccc1 (stereo partly drawn),100,0.075,0.0665,0.2,0.182,0.067,> 100,–
COC(=O)C(C)NP(=O)(OCC1C=CC(n2cc(C)c(=O)[nH]c2=O)O1)Oc1cc(Cl)cc(Cl)c1 (stereo not drawn),26.9,0.11,0.037,0.15,0.11,0.12,10.5,–
COC(=O)C(NP(=O)(OCC1C=CC(n2cc(C)c(=O)[nH]c2=O)O1)Oc1ccccc1)C(C)C (stereo not drawn),> 250,4,3.58,12.5,12.5,11.2,> 250,–
COC(=O)C(C)NP(=O)(OC[C@@H]1C=C[C@H](n2cc(C)c(=O)[nH]c2=O)O1)Oc1cccc(C(F)(F)F)c1 (stereo partly drawn),29.8,0.11,0.046,0.15,0.15,0.11,9.75,–
COC(=O)C(C)NP(=O)(OCC1C=CC(n2cc(C)c(=O)[nH]c2=O)O1)Oc1ccc(Br)cc1Br (stereo not drawn),16,0.025,–,0.055,0.04,–,–,–
COC(=O)CNP(=O)(OCC1C=CC(n2cc(C)c(=O)[nH]c2=O)O1)Oc1ccccc1 (stereo not drawn),> 250,7,1.34,6,6,6.71,> 250,–
COC(=O)C(CC(C)C)NP(=O)(OCC1C=CC(n2cc(C)c(=O)[nH]c2=O)O1)Oc1ccccc1 (stereo not drawn),> 250,0.4,0.2,–,1.1,0.47,61.5,2.23
COC(=O)C(Cc1ccccc1)NP(=O)(OCC1C=CC(n2cc(C)c(=O)[nH]c2=O)O1)Oc1ccccc1 (stereo not drawn),216,0.33,0.19,1.35,0.8,0.38,34.1,–
COC(=O)C(CCSC)NP(=O)(OCC1C=CC(n2cc(C)c(=O)[nH]c2=O)O1)Oc1ccccc1 (stereo not drawn),> 250,0.33,0.23,0.8,0.6,0.38,22,–
COC(=O)C(C)NP(=O)(OCC1C=CC(n2cc(C)c(=O)[nH]c2=O)O1)Oc1c(F)c(F)c(F)c(F)c1F (stereo not drawn),115,8.5,1.72,3.7,2.5,4.07,82.2,–
COC(=O)C(C)NP(=O)(OC)OCC1C=CC(n2cc(C)c(=O)[nH]c2=O)O1 (stereo not drawn),> 250,> 250,25.4,50,20,50.9,> 250,–
CCOP(=O)(NC(C)C(=O)OC)OCC1C=CC(n2cc(C)c(=O)[nH]c2=O)O1 (stereo not drawn),> 250,48,28.5,240,48,62.5,> 250,–
CCc1ccc(OP(=O)(NC(C)C(=O)OC)OCC2C=CC(n3cc(C)c(=O)[nH]c3=O)O2)cc1 (stereo not drawn),60,0.06,0.057,0.16,0.07,0.063,> 100,–
Cc1cn([C@H]2C=C[C@@H](CO)O2)c(=O)[nH]c1=O [STAVUDINE],174,33.3,0.651,0.775,0.8,0.77,19,–
Cc1cn([C@H]2C[C@H](N=[N+]=[N-])[C@@H](CO)O2)c(=O)[nH]c1=O [ZIDOVUDINE],> 500,> 100,–,–,–,–,6,–

# Source: ChEMBL document CHEMBL1129557, “Aryl phosphoramidate derivatives of d4T have improved anti-HIV efficacy in tissue culture and may act by the generation of a novel intracellular metabolite” (J Med Chem, 1996)
